pEC50: −log10 of the molar value. Active and inactive are the calls of the source.
Assays:
[1] = tested on: NIH3T3; assay: Cytotoxicity against mouse NIH/3T3 cells after 96 hrs by SRB assay; assay type: cell-based; conditions: NIH3T3, 96 h
Outline: (§1)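 EC50 from sulforhodamine B assay after 96 h exposure. Each value is averaged from three independent experiments, each run in triplicate, with 95% confidence interval. Assay cut-off 30 µM.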

[2] = tested on: 518A2; assay: Cytotoxicity against human 518A2 cells after 96 hrs by SRB assay; assay type: functional, cell-based; conditions: 518A2, 96 h; outline: as §1
[3] = tested on: A549; assay: Cytotoxicity against human A549 cells after 96 hrs by SRB assay; assay type: functional, cell-based; conditions: A549, 96 h; outline: as §1
[4] = tested on: HT-29; assay: Cytotoxicity against human HT-29 cells after 96 hrs by SRB assay; assay type: functional, cell-based; conditions: HT-29, 96 h; outline: as §1
[5] = tested on: A2780; assay: Cytotoxicity against human A2780 cells after 96 hrs by SRB assay; assay type: functional, cell-based; conditions: A2780, 96 h; outline: as §1
[6] = tested on: 8505C; assay: Cytotoxicity against human 8505C cells after 96 hrs by SRB assay; assay type: functional, cell-based; outline: as §1
[7] = tested on: MCF7; assay: Cytotoxicity against human MCF7 cells after 96 hrs by SRB assay; assay type: functional, cell-based; conditions: MCF7, 96 h; outline: as §1
[8] = tested on: A2780; assay: Induction of morphological changes in human A2780 cells at 0.1 uM after 24 hrs by rhodamine 123/Hoechst 33342 staining-based fluorescence microscopic method; assay type: functional, cell-based
Outline: (§2)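 Approx. 800,000 A2780 cells grown 24 h in 25 cm² flasks. Medium then replaced with compound-containing medium at 0.1 µM, or blank medium as control, for 24 h. Cells collected, centrifuged at 1200 rpm and 4 °C, and washed in PBS. Live cells stained with Hoechst 33342 (DNA) and rhodamine 123 (mitochondria), then imaged by fluorescence and light microscopy.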

[9] = tested on: A2780; assay: Induction of necrosis in human A2780 cells at 0.1 uM after 24 hrs by annexin V/propidium iodide staining-based flow cytometric method relative to control; assay type: functional, cell-based
Outline: (§3)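 A2780 cells treated at 0.1 µM, and at up to 0.4 µM, compared with untreated control. Stained with annexin V/propidium iodide and quantified by FACS.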

[10] = Drug uptake in mitochondria of human A2780 cells at 0.1 uM after 24 hrs by fluorescence and light microscopy; assay type: ADME; outline: as §2
[11] = Selectivity factor, ratio of EC50 for mouse NIH/3T3 cells to EC50 for human A2780 cells
[12] = tested on: A2780; assay: Induction of apoptosis in human A2780 cells at 0.1 to 0.4 uM after 24 hrs by annexin V/propidium iodide staining-based flow cytometric method relative to control; assay type: functional, cell-based; outline: as §3

| Drug uptake [10] | Structure (SMILES) | pEC50 [1] | pEC50 [2] | pEC50 [3] | pEC50 [4] | pEC50 [5] | pEC50 [6] | pEC50 [7] | Activity [8] | Activity [9] | Ratio EC50 [11] | Activity [12] |
| --- | --- | --- | --- | --- | --- | --- | --- | --- | --- | --- | --- | --- |
| – | C[C@H]1[C@H](C)CC[C@]2(C(=O)O)CC[C@]3(C)C(=CC[C@@H]4[C@@]5(C)CC[C@H](O)C(C)(C)[C@@H]5CC[C@]43C)[C@H]12 [URSOLIC ACID] | 4.73 | 4.83 | – | – | – | – | – | – | – | – | – |
| – | CCN(CC)c1ccc2c(-c3ccccc3C(=O)N3CCN(C(=O)[C@]45CCC(C)(C)C[C@H]4C4=CC[C@@H]6[C@@]7(C)CC[C@H](OC(C)=O)C(C)(C)[C@@H]7CC[C@@]6(C)[C@]4(C)CC5)CC3)c3ccc(=[N+](CC)CC)cc-3oc2c1 | 6.86 | 7.37 | 6.92 | 7.04 | 7.49 | 7.35 | 7.21 | – | – | – | – |
| – | CC1(C)CC[C@]2(C(=O)O)CC[C@]3(C)C(=CC[C@@H]4[C@@]5(C)CC[C@H](O)C(C)(C)[C@@H]5CC[C@]43C)[C@@H]2C1 [OLEANOLIC_ACID] | < 4.52 | < 4.52 | < 4.52 | < 4.52 | – | < 4.52 | < 4.52 | – | – | – | – |
| – | CC(=O)O[C@@H]1C[C@]2(C)[C@H]3CC=C4[C@@H]5CC(C)(C)CC[C@]5(C(=O)N5CCNCC5)CC[C@@]4(C)[C@]3(C)CC[C@H]2C(C)(C)[C@H]1OC(C)=O | 5.49 | – | 5.82 | 5.80 | 5.72 | – | 6.00 | – | – | – | – |
| – | CCN(CC)c1ccc2c(-c3ccccc3C(=O)N3CCN(C(=O)[C@]45CC[C@@H](C(C)=O)[C@@H]4[C@H]4CC[C@@H]6[C@@]7(C)CC[C@H](OC(C)=O)C(C)(C)[C@@H]7CC[C@@]6(C)[C@]4(C)CC5)CC3)c3ccc(=[N+](CC)CC)cc-3oc2c1 | 6.77 | 7.00 | 6.88 | 7.00 | 7.44 | 6.84 | 7.15 | – | – | – | – |
| – | CC(=O)O[C@H]1CC[C@]2(C)[C@H]3CC=C4[C@@H]5CC(C)(C)CC[C@]5(C(=O)N5CCNCC5)CC[C@@]4(C)[C@]3(C)CC[C@H]2C1(C)C | 5.77 | 5.57 | 5.64 | 5.89 | 5.77 | 5.42 | 5.77 | – | – | – | – |
| – | CC1(C)[C@@H](O)CC[C@]2(C)[C@H]3C(=O)C=C4[C@@H]5C[C@@](C)(C(=O)O)CC[C@]5(C)CC[C@@]4(C)[C@]3(C)CC[C@@H]12 [ENOXOLONE] | 4.73 | < 4.52 | < 4.52 | < 4.52 | < 4.52 | < 4.52 | < 4.52 | – | – | – | – |
| – | CC(=O)O[C@H]1CC[C@]2(C)[C@H]3CC=C4[C@@H]5[C@@H](C)[C@H](C)CC[C@]5(C(=O)N5CCNCC5)CC[C@@]4(C)[C@]3(C)CC[C@H]2C1(C)C | 5.68 | 5.59 | 5.49 | 5.72 | 5.68 | 5.46 | 5.70 | – | – | – | – |
| Active | CCN(CC)c1ccc2c(-c3ccccc3C(=O)N3CCN(C(=O)[C@]45CCC(C)(C)C[C@H]4C4=CC[C@@H]6[C@@]7(C)C[C@@H](OC(C)=O)[C@H](OC(C)=O)C(C)(C)[C@@H]7CC[C@@]6(C)[C@]4(C)CC5)CC3)c3ccc(=[N+](CC)CC)cc-3oc2c1.[Cl-] | 6.48 | 7.96 | 6.73 | 7.24 | 8.15 | – | 7.55 | inactive | Active | 50 | inactive |
| – | CC(=O)O[C@H]1CC[C@]2(C)[C@H]3CC[C@@H]4[C@H]5[C@H](C(C)=O)CC[C@]5(C(=O)N5CCNCC5)CC[C@@]4(C)[C@]3(C)CC[C@H]2C1(C)C | 6.15 | 5.57 | 5.41 | 5.62 | 5.51 | 5.43 | 5.55 | – | – | – | – |
| – | CC1(C)CC[C@]2(C(=O)O)CC[C@]3(C)C(=CC[C@@H]4[C@@]5(C)C[C@@H](O)[C@H](O)C(C)(C)[C@@H]5CC[C@]43C)[C@@H]2C1 [MASLINIC ACID] | 4.68 | 4.86 | 4.63 | 4.54 | 4.71 | 4.77 | < 4.52 | – | – | – | – |
| – | C=C(C)[C@@H]1CC[C@]2(C(=O)O)CC[C@]3(C)[C@H](CC[C@@H]4[C@@]5(C)CC[C@H](O)C(C)(C)[C@@H]5CC[C@]43C)[C@@H]12 [BETULINIC ACID] | 4.79 | 5.03 | – | – | – | – | – | – | – | – | – |
| – | CC(=O)O[C@H]1CC[C@]2(C)[C@H]3C(=O)C=C4[C@@H]5C[C@@](C)(C(=O)N6CCNCC6)CC[C@]5(C)CC[C@@]4(C)[C@]3(C)CC[C@H]2C1(C)C | 5.06 | 5.03 | 4.98 | 5.35 | 5.09 | 5.00 | 5.08 | – | – | – | – |
| – | CCN(CC)c1ccc2c(-c3ccccc3C(=O)O)c3ccc(=[N+](CC)CC)cc-3oc2c1 [RHODAMINE] | < 4.52 | < 4.52 | < 4.52 | < 4.52 | < 4.52 | < 4.52 | < 4.52 | – | – | – | – |
| – | CC(=O)[C@@H]1CC[C@]2(C(=O)O)CC[C@]3(C)[C@H](CC[C@@H]4[C@@]5(C)CC[C@H](O)C(C)(C)[C@@H]5CC[C@]43C)[C@@H]12 [PLATANIC ACID] | – | < 4.52 | < 4.52 | < 4.52 | < 4.52 | < 4.52 | < 4.52 | – | – | – | – |
| – | C=C(C)[C@@H]1CC[C@]2(C(=O)N3CCNCC3)CC[C@]3(C)[C@H](CC[C@@H]4[C@@]5(C)CC[C@H](OC(C)=O)C(C)(C)[C@@H]5CC[C@]43C)[C@@H]12 | 6.05 | 5.82 | 5.66 | 6.00 | 5.72 | 5.66 | 5.85 | – | – | – | – |
| – | C=C(C)[C@@H]1CC[C@]2(C(=O)N3CCN(C(=O)c4ccccc4-c4c5ccc(=[N+](CC)CC)cc-5oc5cc(N(CC)CC)ccc45)CC3)CC[C@]3(C)[C@H](CC[C@@H]4[C@@]5(C)CC[C@H](OC(C)=O)C(C)(C)[C@@H]5CC[C@]43C)[C@@H]12 | 6.68 | 7.34 | 6.75 | 6.82 | 7.30 | 7.21 | 7.09 | – | – | – | – |
| – | CCN(CC)c1ccc2c(-c3ccccc3C(=O)N3CCN(C(=O)[C@]45CC[C@@H](C)[C@H](C)[C@H]4C4=CC[C@@H]6[C@@]7(C)CC[C@H](OC(C)=O)C(C)(C)[C@@H]7CC[C@@]6(C)[C@]4(C)CC5)CC3)c3ccc(=[N+](CC)CC)cc-3oc2c1 | 6.86 | 7.33 | 6.85 | 7.08 | 7.42 | 7.33 | 7.12 | – | – | – | – |

Reference: ChEMBL document CHEMBL3997779, “Rhodamine B conjugates of triterpenoic acids are cytotoxic mitocans even at nanomolar concentrations” (Eur J Med Chem, 2017)
